Assay results published in PMC4160070 (Journal of clinical pharmacology, 2014).
Read-outs that look alike come from different tables or passages of the source.

Columns and labels:
[1] = test system: ENaC in primary type II alveolar epithelial cells; conditions: dog AEC type II cells, cited from earlier work
healthy male subjects [2] = conditions: in vivo
ENaC = conditions: cell-based studies; no reference given; cited from earlier work
healthy male subjects [3] = conditions: in vivo; remark: listed apart in the source
[4] = test system: ENaC in primary type II alveolar epithelial cells; conditions: pig AEC type II cells, cited from earlier work
animal models = conditions: various animal models; cited from earlier work
[5] = Properties of the reconstituted AP301 solution; type: physicochemical; conditions: AP301 25 mg/mL, lyophilized powder reconstituted in water for injection
[6] = test system: ENaC in primary type II alveolar epithelial cells; conditions: rat AEC type II cells, cited from earlier work
[7] = test system: acute lung injury (ALI) in anaesthetized domestic pigs; conditions: pigs with ALI, single nebulization of 1.0 mg/kg, observation 5 hours; cited from earlier work
healthy male subjects [8] = conditions: in vivo; remark: listed apart in the source
[9] = human, in vivo, inhaled or intranasal
Aerosol characterization = type: physicochemical
Summary of the method: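 Test compound supplied as lyophilized powder, reconstituted in water for injection to 25 mg/mL. The solution was aerosolized with an Aeroneb Solo vibrating-mesh nebulizer driven by an Aeroneb Pro-X controller. Particle distribution was measured by Next Generation Impactor at 15 L/min and by laser diffraction. Read-outs were fine particle fraction and average droplet size.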

[10] = dog, in vivo; cited from earlier work
[11] = mouse, in vivo; cited from earlier work
healthy male subjects [12] = conditions: in vivo; remark: listed apart in the source
healthy male subjects [13] = conditions: in vivo; remark: listed apart in the source
[14] = rat, in vivo; cited from earlier work
healthy male subjects [15] = conditions: in vivo; remark: listed apart in the source
dog = conditions: in vivo
[16] = in vivo
[17] = whole cell patch clamp, in the presence of AP301
[18] = 25 mg/mL solution, Aeroneb Solo nebulizer, laser diffraction, Apeptico Research Report, data on file

C[C@@H]1NC(=O)CNC(=O)[C@H](CCC(=O)O)NC(=O)[C@@H]2CCCN2C(=O)[C@H]([C@@H](C)O)NC(=O)[C@H](CCC(=O)O)NC(=O)[C@H](CCCNC(=N)N)NC(=O)[C@H](CCC(N)=O)NC(=O)CNC(=O)[C@@H](N)CSSC[C@@H](C(=O)O)NC(=O)[C@H](Cc2ccc(O)cc2)NC(=O)[C@H](Cc2c[nH]c3ccccc23)NC(=O)[C@@H]2CCCN2C(=O)[C@H](CCCCN)NC(=O)[C@H](C)NC(=O)[C@H](CCC(=O)O)NC1=O [AP301]
increase of amiloride-sensitive Na+ currents (via ENaC) versus baseline [1, 17]: ~13 fold | effects on vital signs (SBP, DBP, HR) (healthy male subjects [2]): no clinically meaningful dose-or time-dependent effects | concentration range in which ENaC activation was dose-dependent (ENaC): 5 to 100 nM | changes in safety laboratory variables (healthy male subjects [3]): No clinically meaningful or remarkable dose-or time-dependent changes | increase of amiloride-sensitive Na+ currents (via ENaC) versus baseline [4, 17]: ~16 fold | effective pharmacological dose range (animal models): 0.5–1.0 mg/kg BW | osmolarity of the solution [5]: 23 mosmol/L | pH of the solution [5]: 4.40 | viscosity of the solution [5]: 1.07 mPa s | increase of amiloride-sensitive Na+ currents (via ENaC) versus baseline [6, 17]: about 9 fold | oxygenation (PaO2/FiO2) [7]: significant improvement | pulmonary shunt fraction (Qs/Qt) [7]: reduction | FEV1 declines of ≥20% from baseline (healthy male subjects [8]): no FEV1 declines of ≥20% from baseline were noted in any subject | effects on airway caliber or vital capacity (FVC, FEV1) (healthy male subjects [8]): absence of relevant dose-dependent effects | subjects with post-dose FEV1 decline of ≥15% from baseline (healthy male subjects [8]): only a single subject | Tmax [9]: ~5 min | AUC(0-t) ([9]; 12 mg): 0.0333 ng·h/mL | Cmax ([9]; 12 mg): 0.4 ± 0.6 ng/mL | Tmax ([9]; 12 mg): 5 min | AUC(0-t) ([9]; 30 mg): 0.0183 ng·h/mL | Cmax ([9]; 30 mg): 0.3 ± 0.6 ng/mL | AUC(0-t) ([9]; 60 mg): 0.93 ng·h/mL | Cmax ([9]; 60 mg): 2.2 ± 1.4 ng/mL | Tmax ([9]; 60 mg): 5 min | AUC(0-t) ([9]; 90 mg): 0.758 ng·h/mL | Cmax ([9]; 90 mg): 2.4 ± 2.1 ng/mL | AUC(0-t) ([9]; 120 mg): 0.877 ng·h/mL | Cmax ([9]; 120 mg): 2.2 ± 1.8 ng/mL | Tmax ([9]; 120 mg): 2.5 min | average droplet size (Aerosol characterization; [18]): 3.3 μm | mean fine particle fraction (FPF) (Aerosol characterization; [18]): about 60% | FPF as determined by NGI (Aerosol characterization; Next Generation Impactor at 15 L/min): 60% | absorption from the pulmonary compartment into the systemic circulation [10]: hardly absorbed | absorption from the pulmonary compartment into the systemic circulation [11]: hardly absorbed | content of eNO versus baseline and pooled placebo (healthy male subjects [12]): did not change | QTc value (healthy male subjects [13]): ≤ 450 milliseconds | changes in ECG outcome variables (healthy male subjects [13]): no clinically meaningful or remarkable dose-or time-dependent changes | absorption from the pulmonary compartment into the systemic circulation [14]: hardly absorbed | number of AEs considered related to AP301 inhalation (healthy male subjects [15]): 7 | overall frequency of AEs in subjects randomized to AP301 (healthy male subjects [15]): 25% | maximum recommended starting dose (MRSD) (dog): 0.1 mg/kg BW | maximum exposure values (Cmax) at mean dose-cohort level [16]: exceeding 2.0 ng/mL | mean Cmax values in the highest dose groups [16]: < 2.5 ng/mL | median tmax values across dose groups [16]: 0 to 5 min

N=C(N)NC(=O)c1nc(Cl)c(N)nc1N [amiloride, reference compound]
effect on the AP301-induced increase of Na+ current [1]: could be inhibited | effect on the AP301-induced increase of Na+ current [4]: could be inhibited | effect on the AP301-induced increase of Na+ current [6]: could be inhibited
